Source: ChEMBL document CHEMBL2440062, “New nucleotide-competitive non-nucleoside inhibitors of terminal deoxynucleotidyl transferase: discovery, characterization, and crystal structure in complex with the target” (J Med Chem, 2013)

Assays:
[1] = molecular target: DNA nucleotidylexotransferase (Homo sapiens, UniProt P04053); test: Inhibition of human recombinant TdT using [3H]dNTP as substrate after 10 mins by scintillation counting analysis
How it was run: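 TdT was from Trevigen. TCA-precipitated radioactivity was counted. ID50 came from dose–response fitting. For kinetics, DNA or dNTP was varied at increasing inhibitor, and Ki was obtained via Cheng–Prusoff for a competitive model.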

[2] = molecular target: T1, DNA polymerase lambda (Homo sapiens) (UniProt Q9UGP5); test: Inhibition of human recombinant full length DNA polymerase lambda TdT-like activity using [3H]dNTP as substrate after 10 mins by scintillation counting analysis
T1 sequence (whole entry): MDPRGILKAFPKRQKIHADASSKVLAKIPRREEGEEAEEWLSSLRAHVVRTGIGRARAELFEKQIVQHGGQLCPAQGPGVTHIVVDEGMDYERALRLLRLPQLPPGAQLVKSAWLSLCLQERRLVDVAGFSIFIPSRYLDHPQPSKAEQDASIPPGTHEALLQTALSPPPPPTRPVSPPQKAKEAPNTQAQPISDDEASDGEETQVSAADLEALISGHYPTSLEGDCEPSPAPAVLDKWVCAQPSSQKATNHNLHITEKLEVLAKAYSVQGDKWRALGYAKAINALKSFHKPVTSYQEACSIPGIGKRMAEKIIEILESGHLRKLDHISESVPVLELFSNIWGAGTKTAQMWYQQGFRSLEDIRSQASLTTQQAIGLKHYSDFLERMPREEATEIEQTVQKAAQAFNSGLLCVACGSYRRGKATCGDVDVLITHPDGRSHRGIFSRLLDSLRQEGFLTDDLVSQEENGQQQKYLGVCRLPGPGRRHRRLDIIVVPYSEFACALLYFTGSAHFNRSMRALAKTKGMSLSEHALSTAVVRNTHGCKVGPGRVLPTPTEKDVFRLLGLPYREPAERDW
How it was run: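 Full-length recombinant human pol λ (>90% pure) was tested for template-independent activity. Acid-insoluble radioactivity was counted, and ID50 came from dose–response fitting.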

[3] = molecular target: T1, DNA polymerase lambda (Homo sapiens); test: Inhibition of human recombinant full length DNA polymerase lambda using [3H]dTTP as substrate and 10 poly(dA)/oligo(dT) as template-primer after 15 mins by scintillation counting analysis
How it was run: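 Recombinant full-length human pol λ at 50 nM was assayed with 0.2 μM poly(dA)/oligo(dT)10:1 (3′-OH ends) and 5 μM [3H]dTTP (5 Ci/mmol). Incubation was 15 min at 37 °C. TCA precipitates were scintillation counted.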

[4] = molecular target: DNA polymerase beta (Homo sapiens, UniProt P06746); test: Inhibition of human recombinant DNA polymerase beta
[5] = test system: HeLa; test: Cytotoxicity against TdT-deficient human HeLa cells assessed as growth inhibition after 24 to 48 hrs by MTT assay; format: cell-based
How it was run: (§1)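 MOLT-4 cells were grown in RPMI-1640 and HeLa cells in DMEM, with 10% FCS at 37 °C. Cells were seeded at 10^5 per well, given 24 h to attach, then exposed to compounds (0.1–100 range) for 24 or 48 h. MTT at 1 mg/mL was added for 2 h at 37 °C, formazan was dissolved in DMSO, and absorbance read at 550 nm versus 0.5% DMSO vehicle. IC50 was obtained by regression, in triplicate.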

[6] = test system: MOLT-4; test: Cytotoxicity against human MOLT4 cells overexpressing TdT assessed as growth inhibition after 24 to 48 hrs by MTT assay; format: functional, cell-based; how it was run: as §1

Chain of DNA nucleotidylexotransferase (P04053 whole entry): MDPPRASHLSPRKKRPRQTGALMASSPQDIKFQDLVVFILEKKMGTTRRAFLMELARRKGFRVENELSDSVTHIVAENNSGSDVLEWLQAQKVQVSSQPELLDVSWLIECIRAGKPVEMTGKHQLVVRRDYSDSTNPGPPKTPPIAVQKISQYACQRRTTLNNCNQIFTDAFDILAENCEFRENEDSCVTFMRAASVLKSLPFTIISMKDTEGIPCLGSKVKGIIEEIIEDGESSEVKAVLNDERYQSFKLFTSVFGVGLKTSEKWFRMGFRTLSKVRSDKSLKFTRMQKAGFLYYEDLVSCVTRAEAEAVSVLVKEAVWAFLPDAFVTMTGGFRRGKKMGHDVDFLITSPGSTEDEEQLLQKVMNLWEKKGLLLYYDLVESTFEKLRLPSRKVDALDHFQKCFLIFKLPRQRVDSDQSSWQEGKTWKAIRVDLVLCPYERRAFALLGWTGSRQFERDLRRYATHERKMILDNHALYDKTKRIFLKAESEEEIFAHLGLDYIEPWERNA

C=C(C)Cn1cc(/C=C/C(=O)CC(=O)C(=O)OCC)c2ccccc21
ID50 [1]: > 40 µM
ID50 [2]: > 40 µM
ID50 [3]: > 40 µM
IC50 [4]: > 40 µM

O=C(/C=C/c1cc(C(=O)c2ccccc2)cn1Cc1ccccc1)CC(=O)C(=O)O
ID50 [1]: 16 µM
ID50 [2]: 20 µM
IC50 [5]: > 40 µM
IC50 [6]: > 40 µM
ID50 [3]: > 40 µM
IC50 [4]: > 40 µM

COc1ccc(Cn2cc(/C=C/C(=O)CC(=O)C(=O)O)c3ccccc32)cc1
ID50 [1]: 10 µM
ID50 [2]: > 40 µM
IC50 [5]: > 40 µM
IC50 [6]: > 40 µM
ID50 [3]: > 40 µM
IC50 [4]: > 40 µM

C/C=C/n1cc(/C=C/C(=O)CC(=O)C(=O)O)c2ccccc21
ID50 [1]: 33 µM
ID50 [2]: 10 µM
IC50 [5]: > 40 µM
IC50 [6]: > 40 µM
ID50 [3]: > 40 µM
IC50 [4]: > 40 µM

CCOC(=O)C(=O)CC(=O)/C=C/c1cc(C(=O)c2cccc(F)c2)c[nH]1
ID50 [1]: 6 µM
ID50 [2]: 44 µM
IC50 [5]: > 40 µM
IC50 [6]: 30 µM
ID50 [3]: > 40 µM
IC50 [4]: > 40 µM

C/C=C/Cn1cc(/C=C/C(=O)CC(=O)C(=O)O)c2ccccc21
ID50 [1]: 7.3 µM
ID50 [2]: 5 µM
IC50 [5]: > 40 µM
IC50 [6]: > 40 µM
ID50 [3]: > 40 µM
IC50 [4]: > 40 µM

C/C=C/n1cc(/C=C/C(=O)CC(=O)C(=O)OCC)c2ccccc21
ID50 [1]: > 40 µM
ID50 [2]: > 40 µM
ID50 [3]: > 40 µM
IC50 [4]: > 40 µM

CCOC(=O)C(=O)CC(=O)/C=C/c1cn(C=C(C)C)c2ccccc12
ID50 [1]: > 40 µM
ID50 [2]: > 40 µM
ID50 [3]: > 40 µM
IC50 [4]: > 40 µM

O=C(/C=C/c1cn(Cc2ccccc2)c2ccccc12)CC(=O)C(=O)O
ID50 [1]: 7.9 µM
ID50 [2]: 1.7 µM
IC50 [5]: > 40 µM
IC50 [6]: 15 µM
ID50 [3]: > 40 µM
IC50 [4]: > 40 µM

O=C(/C=C/c1cn(-c2ccc(O)cc2)c2ccccc12)CC(=O)C(=O)O
ID50 [1]: 5.2 µM
ID50 [2]: > 40 µM
IC50 [5]: > 40 µM
IC50 [6]: > 40 µM
ID50 [3]: > 40 µM
IC50 [4]: > 40 µM

CC(C)CCn1cc(/C=C/C(=O)CC(=O)C(=O)O)c2ccccc21
ID50 [1]: 16.3 µM
ID50 [2]: > 40 µM
IC50 [5]: > 80 µM
IC50 [6]: 20 µM
ID50 [3]: > 40 µM
IC50 [4]: > 40 µM

CCCCn1cc(/C=C/C(=O)CC(=O)C(=O)OCC)c2ccccc21
ID50 [1]: > 40 µM
ID50 [2]: > 40 µM
ID50 [3]: > 40 µM
IC50 [4]: > 40 µM

N#Cc1ccc(Cn2cc(C(=O)c3ccccc3)cc2/C=C/C(=O)CC(=O)C(=O)O)cc1
ID50 [1]: 6.8 µM
ID50 [2]: > 40 µM
IC50 [5]: > 40 µM
IC50 [6]: 40 µM
ID50 [3]: > 40 µM
IC50 [4]: 40 µM

CCOC(=O)C(=O)CC(=O)/C=C/c1cn(-c2ccccc2)c2ccccc12
ID50 [1]: > 40 µM
ID50 [2]: > 40 µM
ID50 [3]: > 40 µM

CCOC(=O)C(=O)CC(=O)/C=C/c1cn(Cc2ccc(F)cc2)c2ccccc12
ID50 [1]: > 40 µM
ID50 [2]: > 40 µM
ID50 [3]: > 40 µM
IC50 [4]: > 40 µM

CCOC(=O)C(=O)CC(=O)/C=C/c1cc(C(=O)c2ccccc2)cn1Cc1ccc(C#N)cc1
ID50 [1]: > 40 µM
ID50 [2]: > 40 µM
ID50 [3]: > 40 µM
IC50 [4]: > 40 µM

O=C(/C=C/c1cn(CC(=O)N2CCOCC2)c2ccccc12)CC(=O)C(=O)O
ID50 [1]: 24 µM
ID50 [2]: 40 µM
IC50 [5]: > 40 µM
IC50 [6]: > 40 µM
ID50 [3]: > 40 µM
IC50 [4]: > 40 µM

O=C(/C=C/c1cc(C(=O)c2ccc(F)cc2)c[nH]1)CC(=O)C(=O)O
ID50 [1]: 0.58 µM
ID50 [2]: 40 µM
IC50 [5]: > 40 µM
IC50 [6]: > 40 µM
ID50 [3]: > 40 µM
IC50 [4]: > 40 µM

CCOC(=O)C(=O)CC(=O)/C=C/c1cn(CC(=O)N(C)C)c2ccccc12
ID50 [1]: > 40 µM
ID50 [2]: > 40 µM
ID50 [3]: > 40 µM
IC50 [4]: > 40 µM

CCOC(=O)C(=O)CC(=O)/C=C/c1cn(Cc2ccccc2)c2ccccc12
ID50 [1]: > 40 µM
ID50 [2]: > 40 µM
IC50 [5]: > 40 µM
IC50 [6]: > 40 µM
ID50 [3]: > 40 µM
IC50 [4]: > 40 µM

O=C(/C=C/c1cc(C(=O)c2cccc(F)c2)c[nH]1)CC(=O)C(=O)O
ID50 [1]: 0.78 µM
ID50 [2]: 35 µM
IC50 [5]: > 40 µM
IC50 [6]: > 40 µM
ID50 [3]: > 40 µM
IC50 [4]: > 40 µM

O=C(/C=C/c1cn(-c2ccccc2)c2ccccc12)CC(=O)C(=O)O
ID50 [1]: 47 µM
ID50 [2]: 2 µM
IC50 [5]: > 40 µM
IC50 [6]: > 40 µM
ID50 [3]: > 50 µM
IC50 [4]: > 40 µM

CCOC(=O)C(=O)CC(=O)/C=C/c1cn(Cc2ccc(C#N)cc2)c2ccccc12
ID50 [1]: > 40 µM
ID50 [2]: > 40 µM
ID50 [3]: > 40 µM
IC50 [4]: > 40 µM

C/C=C/Cn1cc(/C=C/C(=O)CC(=O)C(=O)OCC)c2ccccc21
ID50 [1]: > 40 µM
ID50 [2]: > 40 µM
ID50 [3]: > 40 µM
IC50 [4]: > 40 µM

CCOC(=O)C(=O)CC(=O)/C=C/c1cn(CC(=O)N2CCOCC2)c2ccccc12
ID50 [1]: > 40 µM
ID50 [2]: > 40 µM
ID50 [3]: > 40 µM
IC50 [4]: > 40 µM

CCOC(=O)C(=O)CC(=O)/C=C/c1cn(-c2ccc(O)cc2)c2ccccc12
ID50 [1]: > 40 µM
ID50 [2]: > 40 µM
ID50 [3]: > 40 µM
IC50 [4]: > 40 µM

O=C(/C=C/c1cn(Cc2ccc(F)cc2)c2ccccc12)CC(=O)C(=O)O
ID50 [1]: 10 µM
ID50 [2]: > 40 µM
IC50 [5]: > 40 µM
IC50 [6]: > 40 µM
ID50 [3]: > 40 µM
IC50 [4]: > 40 µM

CCCn1cc(/C=C/C(=O)CC(=O)C(=O)OCC)c2ccccc21
ID50 [1]: > 40 µM
ID50 [2]: > 40 µM
ID50 [3]: > 40 µM
IC50 [4]: > 40 µM

CCOC(=O)C(=O)CC(=O)/C=C/c1cc(C(=O)c2ccc(F)cc2)c[nH]1
ID50 [1]: 4.1 µM
ID50 [2]: > 40 µM
IC50 [5]: > 40 µM
IC50 [6]: 6.3 µM
ID50 [3]: 11 µM
IC50 [4]: > 40 µM

CCOC(=O)C(=O)CC(=O)/C=C/c1cc(C(=O)c2ccccc2)cn1Cc1ccc(F)cc1
ID50 [1]: > 40 µM
ID50 [2]: > 40 µM
ID50 [3]: > 40 µM
IC50 [4]: > 40 µM

N#Cc1ccc(C(=O)c2c[nH]c(/C=C/C(=O)CC(=O)C(=O)O)c2)cc1
ID50 [1]: 1.1 µM
ID50 [2]: 40 µM
IC50 [5]: > 40 µM
IC50 [6]: > 40 µM
ID50 [3]: > 40 µM
IC50 [4]: > 40 µM

CCOC(=O)C(=O)CC(=O)/C=C/c1cn(-c2ccc(Cl)cc2)c2ccccc12
ID50 [1]: > 40 µM
ID50 [2]: > 40 µM
ID50 [3]: 6 µM
IC50 [4]: > 40 µM

CCOC(=O)C(=O)CC(=O)/C=C/c1cn(Cc2ccc(OC)cc2)c2ccccc12
ID50 [1]: > 40 µM
ID50 [2]: > 40 µM
ID50 [3]: > 40 µM
IC50 [4]: > 40 µM

CCOC(=O)C(=O)CC(=O)/C=C/c1cc(C(=O)c2ccccc2)cn1Cc1ccccc1
ID50 [1]: > 40 µM
ID50 [2]: > 40 µM
ID50 [3]: > 40 µM
IC50 [4]: > 40 µM

CCOC(=O)C(=O)CC(=O)/C=C/c1cn(CCC(C)C)c2ccccc12
ID50 [1]: > 40 µM
ID50 [2]: > 40 µM
ID50 [3]: > 40 µM
IC50 [4]: > 40 µM

CCOC(=O)C(=O)CC(=O)/C=C/c1cn(Cc2ccc(O)cc2)c2ccccc12
ID50 [1]: 40 µM
ID50 [2]: > 40 µM
ID50 [3]: > 40 µM
IC50 [4]: > 40 µM

CCOC(=O)C(=O)CC(=O)/C=C/c1cn(Cc2ccc(Cl)cc2)c2ccccc12
ID50 [1]: 40 µM
ID50 [2]: > 40 µM
ID50 [3]: > 40 µM
IC50 [4]: > 40 µM
